# Hits are enriched below; roughly 2.3% of the tested compounds scored in any of these assays.
# CHT block: human CHT choline transport inhibition; AID 488975; CHT-expressing cells, membrane potential dye, choline response; active compounds read low; Q9GZV3; B-score at 10 µM; 310,000 compounds, 0.86% hits;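 active means B-score over 3 SD under the library average, and starting fluorescence ratio not unusually high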;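 further: choline stimulus applied at its EC90 after an EC20 pre-addition; B-score computed on integrated fluorescence ratio after choline addition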
# Target sequence (Q9GZV3 whole entry, looked up): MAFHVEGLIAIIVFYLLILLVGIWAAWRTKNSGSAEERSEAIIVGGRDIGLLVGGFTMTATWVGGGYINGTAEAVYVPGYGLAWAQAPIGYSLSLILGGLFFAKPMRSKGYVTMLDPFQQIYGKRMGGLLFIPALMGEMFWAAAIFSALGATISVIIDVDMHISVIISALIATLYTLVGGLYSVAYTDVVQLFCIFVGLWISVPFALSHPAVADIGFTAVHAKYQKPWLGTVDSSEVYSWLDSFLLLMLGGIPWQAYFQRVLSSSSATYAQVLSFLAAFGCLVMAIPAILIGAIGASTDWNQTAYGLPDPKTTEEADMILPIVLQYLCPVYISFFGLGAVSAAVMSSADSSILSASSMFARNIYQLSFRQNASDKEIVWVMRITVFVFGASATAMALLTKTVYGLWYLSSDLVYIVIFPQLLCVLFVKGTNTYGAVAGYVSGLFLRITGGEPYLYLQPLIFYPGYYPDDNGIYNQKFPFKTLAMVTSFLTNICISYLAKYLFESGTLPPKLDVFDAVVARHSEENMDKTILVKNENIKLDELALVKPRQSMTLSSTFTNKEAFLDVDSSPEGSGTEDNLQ
# COUP-TFII inh: NR2F2 (human) inhibition, primary screen; P24468; HEK293T NGFI-A luciferase reporter, luminescence; inhibition, % at 8.6 µM; 370,000 compounds, 0.7% hits;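 active means inhibition above a per-plate cutoff, mean inhibition of test wells between control levels plus 3 SD, cut at about 38% in these data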;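 further: cells cotransfected with COUP-TFII expression vector driving the NGFI-A reporter; 0% = median of COUP-TF2 test wells and 100% = reporter-only cells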
# NR2E3 ag-1: agonists of human NR2E3 nuclear receptor; Q9Y5X4; CHO-S Gal4-NCOR/VP16-NR2E3 two-hybrid, luciferase; inhibition of corepressor binding, % at 3.98 µM; 360,000 compounds, 0.35% hits; AID 602229;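 active means inhibition above the mean of all tested compounds plus 3 SD, cut at about 70% in these data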;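 further: 0% = DMSO with NR2E3 transfected cells and 100% = cells lacking NR2E3 construct; higher means lower luciferase signal from less NR2E3 corepressor binding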
# GalR3 antag: human GalR3 antagonism. 360,000 compounds, 0.44% hits. HEK293 GalR3-CNG cAMP membrane potential fluorescence; galR3 body fused to GalR1 C-terminus. AID 651719. O60755. inhibition, % at 3 µM;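 active means inhibition above the screen-wide average plus 3 SD, cut at about 13% in these data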;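 further: forskolin and galanin both at EC90 stimulate the cells; cAMP rise reported by CNG channel membrane potential dye signal; 0% = forskolin plus galanin with DMSO and 100% = forskolin alone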
# NR2E3 ag-2: agonists of human nuclear receptor NR2E3; Q9Y5X4; GST-NR2E3/biotin-RetCOR TR-FRET, 1536-well; inhibition of corepressor binding, % at 4.78 µM; 320,000 compounds, 0.12% hits;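 active means percent inhibition above the cutoff of mean plus 3 SD of all tested compounds, set per screening campaign, cut at about 20% in these data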;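 further: 0% = DMSO wells and 100% = biotin wells as full block of FRET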
#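 system = GST-tagged NR2E3 plus biotinylated RetCOR corepressor | input = 1.35 nM GST-NR2E3 | also added = 7 nM biotin-RetCOR | schedule = 5 h incubation at 4 °C | measured by = TR-FRET with europium anti-GST and streptavidin-D2, 340 nm excitation | read-out = percent loss of FRET ratio relative to control wells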
# CHT PAM: human CHT allosteric activation | B-score at 10 µM | CHT-expressing cells, membrane potential dye, choline EC20; active compounds read high; LV-AA mutant CHT in HEK293 cells | Q9GZV3 | 310,000 compounds, 0.49% hits;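 active means initial fluorescence not abnormally high and integrated response B-score, plate-corrected, over 3 SD above library mean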
# NR2E3 ag confirm: confirmation of human NR2E3 agonists | shares compounds with NR2E3 ag-1 | CHO-S mammalian two-hybrid NR2E3-NCOR, luciferase luminescence | inhibition, % at 3.98 µM | 2,300 compounds, 51% hits;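 active means average inhibition above a cutoff equal to the mean inhibition of all tested compounds plus one SD, cut at about 70% in these data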;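 further: 0% = DMSO in NR2E3 cells and 100% = DMSO in cells lacking NR2E3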
# VP16 counter: GAL4-VP16 reporter inhibition in NR2E3 agonist counterscreen; shares compounds with NR2E3 ag-1; CHO-S GAL4-VP16 luciferase reporter, luminescence; inhibition, % at 3.98 µM; 2,300 compounds, 29% hits;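 active means mean inhibition above a cutoff equal to the average over all tested compounds plus one standard deviation, cut at about 70% in these data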;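 further: luciferase from a UAS reporter driven by GAL4-VP16 transactivation; 0% = DMSO with VP16-transfected cells and 100% = DMSO with cells lacking VP16; higher means less reporter light so more repression of VP16 activity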
# GalR3 conf: confirmation of human galanin receptor 3 antagonists | shares compounds with GalR3 antag | HEK293 GalR3 CNG cAMP biosensor, membrane potential fluorescence; galR3 fused to GalR1 carboxy tail; challenged with forskolin and galanin at EC90 | inhibition, % at 3 µM | 1,600 compounds, 59% hits;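 active means inhibition above the primary screen's cutoff, the mean inhibition of all screened compounds plus 3 SD, cut at about 13% in these data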;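 further: 0% = forskolin plus galanin and 100% = forskolin alone with DMSO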
# CNG parental: parental cell agonism counter-screen for GalR3 antagonists; shares compounds with GalR3 antag; HEK293-CNG parental cells, cAMP membrane potential fluorescence; normalised: DMSO wells 0%, forskolin wells 100%; activation, % at 3 µM; 1,600 compounds, 10% hits; in the data active means activation above about 1.3%
# Gal4-VP16 ctr: inhibits VP16 reporter, flagging COUP-TFII antagonist hits; shares compounds with COUP-TFII inh; HEK293 Gal4-VP16 luciferase reporter, luminescence; inhibition, % at 8.5 µM; 2,500 compounds, 25% hits; in the data active means inhibition above about 13%
# NR2F2 inh conf: COUP-TFII (NR2F2) inhibition, confirmation assay; shares compounds with COUP-TFII inh; HEK293 NGFI-A luciferase reporter, luminescence; inhibition, % at 8.5 µM; 2,500 compounds, 45% hits; AID 687008;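 active means mean inhibition over three repeats above a set limit taken from the earlier primary screen, cut at about 38% in these data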;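 further: 100% = cells given the luciferase reporter alone without the COUP-TF2 vector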
# * marks the source's active call; other numbers are inactive results; i = inactive; x = no result shown.
SMILES,CHT block,COUP-TFII inh,NR2E3 ag-1,GalR3 antag,NR2E3 ag-2,CHT PAM,NR2E3 ag confirm,VP16 counter,Gal4-VP16 ctr,NR2F2 inh conf,others
CCOC(=O)/C(=N\Nc1ccccc1Cl)N1CC(C)OC(C)C1 (stereo not given),i,4,0,-5,0,i,x,x,x,x,
COc1ccc(NC(=O)C2Cc3c(-c4cccc(F)c4)ccnc3O2)cc1OC (stereo not given),x,52*,73*,-8,x,x,67,58,1,34,
CC1=C(C)/C(=N\OS(=O)(=O)c2ccc(C)cc2)C=CC1=O,i,27,71*,5,-1,i,8,4,x,x,
CC1CN(c2nc3ccccc3nc2SCC(=O)N2CCN(S(=O)(=O)c3ccc(F)cc3)CC2)CC(C)O1 (stereo not given),x,25,x,x,x,x,x,x,x,x,
Cc1ccccc1C(=O)N1CCN(c2ccc(NC(=O)CSc3ccc(Cl)cc3)cc2)CC1,i,54*,57,-6,1,i,59,66,0,57*,
C=CC[n+]1c(/C=C2\C=Cc3cc(C)ccc3N2CC)ccc2ccccc21,i,75*,90*,45*,0,i,98*,91*,18*,76*,GalR3 conf=64*;CNG parental=6.1*
Cc1sc2ncnc(NC3CCN(Cc4ccccc4)CC3)c2c1C,i,56*,75*,83*,-7,i,95*,80*,5,52*,GalR3 conf=102*;CNG parental=1.2*
COc1ccc(OCC(=O)Nc2ccc(N3CCN(C(=O)c4ccco4)CC3)cc2)cc1,i,5,-11,-5,1,i,x,x,x,x,
Cn1nc(C(C)(C)C)cc1C(=O)NCc1ccc(N2CCCC2=O)cc1,i,69*,92*,98*,2,i,96*,87*,-1,52*,GalR3 conf=104*;CNG parental=0
CCC(NC(=O)Nc1nnc(C(F)(F)F)s1)(C(F)(F)F)C(F)(F)F,i,67*,104*,58*,5,i,97*,90*,17*,60*,GalR3 conf=84*;CNG parental=0
CCN(CC)C(=O)CC[C@H]1CC[C@]2(CCCN(C(=O)c3ccccc3)C2)O1,x,-8,x,x,x,x,x,x,x,x,
CCc1nnc(NS(=O)(=O)c2ccc(NC(=O)OC)cc2)s1,i,-12,6,-5,2,i,x,x,x,x,
C=CCC1(CC=C)CCCN1C(=O)c1cc(COc2cncc(Cl)c2)on1,i,48*,90*,45*,0,i,87*,69,-14,29,GalR3 conf=62*;CNG parental=1
O=C(NCC1CCN(Cc2ccc(F)cc2)CC1)C1CCCN(c2ncnc3c2nc2n3CCCCC2)C1 (stereo not given),i,14,9,-5,-2,i,x,x,x,x,
COC(=O)[C@]12C[C@H](CC(=O)NCc3cccc(C(F)(F)F)c3)C(=O)N(CCC3=CCCCC3)C1=C[C@H](C1CCCC1)O[C@@H]2C,x,4,x,x,x,x,x,x,x,x,
CCC1CCCCN1C(=O)c1cc(COc2ccc3ncccc3c2)on1 (stereo not given),i,72*,83*,71*,-4,i,96*,87*,6,66*,GalR3 conf=112*;CNG parental=0

# From PubChem
